Screening data (PubChem)
TbMetRS inhib: Trypanosoma brucei MetRS inhibition. purified T. brucei MetRS, ATP depletion, Kinase-Glo luminescence. inhibition, % at 11.9 µM. 360,000 tested, 0.4% active;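 active = inhibition above a per-plate cutoff of the control wells' mean inhibition plus 3 SD, cut at about 5.5% in these data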;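 also: 0% = DMSO wells median and 100% = median of wells with control inhibitor compound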
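Assay system: T. brucei methionyl-tRNA synthetase, purified | Medium: HEPES buffer with MgCl2, KCl, DTT, spermine, BSA, pyrophosphatase | Compound: 11.9 µM single point | Incubation: 15 min enzyme-compound preincubation, 2 h reaction, 10 min detection, 25 °C | Measured by: Kinase-Glo luciferase luminescence reporting remaining unconsumed ATP | Measure: % inhibition normalized to control-well medians | Replication: Singlicate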
CSN inh: inhibitors of human CSN-mediated cullin deneddylation; AID 651999; Purified CSN, SCF-Nedd8-OG deneddylation, fluorescence polarization; inhibition, % at 12.5 µM; 360,000 tested, 0.38% active; Q92905;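 active = pattern-corrected inhibition above about 35%, with an unprinted fluorescence ratio check between 0.5 and 1.5, limit read from the data, passing the limit was not always enough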;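 also: 0% = enzyme with substrate and 100% = substrate without enzyme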
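assay system = purified human Csn5 enzyme expressed in HEK293T cells | amount = 0.24 nM enzyme | buffer or medium = Tris/NaCl/DTT buffer, pH 7.5 | reagent = 10 nM SCFSkp2-Nedd8OG | compound = one concentration, 12.5 µM, 0.25% DMSO | times = 90 min reaction at room temperature | signal = FP | read-out basis = % inhibition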
HNF4A DNA FP: change in binding of human HNF4 alpha to DNA | P41235 | HNF4a-FITC DNA binding, fluorescence polarization, 1 h | activity change, % at 10 µM | 360,000 tested, 0.3% active; in the data active = activity change above about 30%, passing the limit was not always enough
Target sequence (P41235 whole entry, looked up): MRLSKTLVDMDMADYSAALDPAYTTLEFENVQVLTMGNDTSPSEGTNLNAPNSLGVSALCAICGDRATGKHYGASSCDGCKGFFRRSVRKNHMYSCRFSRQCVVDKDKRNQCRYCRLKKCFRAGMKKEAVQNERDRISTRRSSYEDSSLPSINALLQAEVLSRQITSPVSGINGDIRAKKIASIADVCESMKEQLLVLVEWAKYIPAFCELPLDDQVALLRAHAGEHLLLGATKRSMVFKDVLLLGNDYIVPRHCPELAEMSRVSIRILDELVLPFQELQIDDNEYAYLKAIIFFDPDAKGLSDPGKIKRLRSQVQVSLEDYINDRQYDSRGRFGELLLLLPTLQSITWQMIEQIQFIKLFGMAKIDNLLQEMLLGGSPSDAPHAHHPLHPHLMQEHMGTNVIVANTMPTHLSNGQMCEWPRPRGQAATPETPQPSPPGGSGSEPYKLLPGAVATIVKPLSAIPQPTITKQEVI
IDE cell inh: cellular human IDE inhibition. AID 434962. HEK cells, FAbetaB cleavage, fluorescence polarization. 320,000 tested, 0.41% active. inhibition, % at 5.59 µM;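 active = percent inhibition above the average of all tested compounds plus 3 SD, set per screening campaign, cut at about 16% in these data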;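 also: IDE supplied by intact live HEK cells; FP after avidin binding of uncleaved biotin substrate so inhibition keeps polarization high; 0% = DMSO wells and 100% = 60 µM reference IDE inhibitor Ii1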
IDE act: activators of human insulin-degrading enzyme in cells; P14735; HEK cells, FAbeta-B cleavage, fluorescence polarization; 0% vehicle, 100% cell-free pure enzyme wells; activation, % at 5.96 µM; 340,000 tested, 0.073% active; AID 493087;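 active = activation above the mean of all tested compounds plus 3 SD, set per screening campaign, cut at about 17% in these data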
TPT1 inhibitor: blocks Candida albicans tRNA 2'-phosphotransferase; 300,000 tested, 0.81% active; recombinant caTPT1, FP RNA substrate dephosphorylation; inhibition, % at 5 µM;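 active = inhibition above the mean of all tested compounds plus 3 SD, set per screening campaign, cut at about 24% in these data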;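 also: plate controls were DMSO alone for no effect and ferristatin control at 100 nM for full effect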
caTPT1 confirm: TPT1 (C. albicans) inhibition, confirmation | inhibition, % at 5 µM | 2,400 tested, 74% active | shares compounds with TPT1 inhibitor | recombinant caTPT1, fluorescence polarization, RNase T1 coupled;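 active = inhibition above the primary screen limit, the mean inhibition of all tested compounds plus 3 SD, cut at about 25% in these data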
RNase T1 counter: blocks Aspergillus oryzae RNase T1, a TPT1 counter-screen; shares compounds with TPT1 inhibitor; inhibition, % at 5 µM; 2,400 tested, 83% active; RNase T1 cleavage, fluorescence polarization, 1536-well;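 active = inhibition above the solvent-only control well mean plus 3 SD, limit set per screening run, cut at about 23% in these data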;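 also: plate controls were DMSO wells with enzyme for no effect and wells without RNase T1 for full effect; inhibitors block cleavage so intact labeled substrate keeps polarization high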
IDE cell inh cf: cellular human IDE inhibition, confirmation. shares compounds with IDE cell inh. HEK cells, FAbetaB cleavage, fluorescence polarization. inhibition, % at 5.59 µM. 1,200 tested, 51% active. AID 435028;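 active = mean inhibition across triplicate wells above the cutoff set by the earlier primary insulin-degrading enzyme screen, cut at about 16% in these data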;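 also: 0% = DMSO wells and 100% = 60 µM reference IDE inhibitor Ii1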
HEK293 tox: kills HEK cells in IDE inhibitor counter-screen. shares compounds with IDE cell inh. HEK293 cytotoxicity, ATP luminescence. inhibition, % at 5.59 µM. 1,200 tested, 28% active. AID 449730; in the data active = inhibition above about 22%;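 also: 0% = vehicle wells and 100% = reference cytotoxic drug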
CSN deneddyl val: Csn5 (human) deneddylation inhibition, single-concentration validation. AID 720654. inhibition, % at 16.6 µM. shares compounds with CSN inh. 540 tested, 62% active. Csn5 deneddylation of SCF-Nedd8OG, fluorescence polarization, 90 min; in the data active = inhibition above about 50%;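 also: 0% = DMSO with enzyme and 100% = no enzyme wells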
MMP-2 counter: counter-screen for CSN deneddylation inhibitors: human MMP-2 inhibition; AID 720655; inhibition, % at 16.6 µM; recombinant MMP-2, FRET substrate fluorescence, 60 min; 540 tested, 33% active; shares compounds with CSN inh;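 active = corrected plate-normalized z-score of 5 or more, or -5 or less, or inhibition of 15% or more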;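 also: plate controls were DMSO wells with enzyme for no effect and buffer wells lacking MMP-2 for full effect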
Thrombin cntr: blocks bovine thrombin in a CSN deneddylation counter-screen | inhibition, % at 16.6 µM | AID 720656 | bovine thrombin cleavage of Ub4-pepOG, fluorescence polarization | 540 tested, 49% active | shares compounds with CSN inh;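 active = inhibition at or above a set limit, with a fluorescence interference ratio between 0.5 and a set maximum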
An asterisk follows results filed as active; . = no result given. This is a sample that favours compounds with a hit; in the whole collection about 1.7% have one here.

SMILES	TbMetRS inhib	CSN inh	HNF4A DNA FP	IDE cell inh	IDE act	TPT1 inhibitor	caTPT1 confirm	RNase T1 counter	CSN deneddyl val	MMP-2 counter	Thrombin cntr	others
CC1(C)OC(c2ccccc2)=C/C(=C/C=C2C(=O)NC(=O)NC2=O)O1	0	96*	184	50*	-84	113*	107*	106*	195*	-4	-8	IDE cell inh cf=55*;HEK293 tox=8
O=C1NC(=O)N(c2ccc3c(c2)OCO3)C(=O)/C1=C/c1ccc(N2CCCC2)o1	0	42*	143	19*	-27	128*	142*	140*	124*	-14	83*	IDE cell inh cf=29*;HEK293 tox=6
Cc1cccc(N2C(=O)NC(=O)/C(=C\C=C\c3ccco3)C2=O)c1	0	50*	5	6	-12	25*	30*	48*	84*	8	9
O=C1NC(=O)N(Cc2ccccc2)C(=O)/C1=C\C=C\c1ccco1	0	81*	18	17*	-17	60*	46*	63*	61*	2	27*	IDE cell inh cf=10;HEK293 tox=58*
Cc1cc(N2CCOCC2)ccc1/C=C1\C(=O)NC(=O)N(c2ccccc2)C1=O	1	5	5	4	-5	5	.	.	.	.	.
COc1ccc(CCN)cc1S(N)(=O)=O	0	4	-3	.	.	.	.	.	.	.	.
C#CC[N+]1(C)[C@@H]2CC[C@H]1CC(OC(=O)C(CO)c1ccccc1)C2 (some centres undefined)	0	3	3	2	3	-1	.	.	.	.	.
CN1C(=O)/C(=C\c2ccc(N3CCCCCC3)cc2)C(=O)NC1=S	0	12	10	4	2	7	.	.	.	.	.
O=C1CC=C2C3CC4N(CCC45c4cc(O)c(O)cc4N1C25)CC3=CCBr (centres undefined)	0	107	54	.	-21	.	.	.	.	.	.
CC(C)(C)c1ccc(O)c(N=Cc2c(O)ccc3ccccc23)c1	-1	57*	76	-5	5	135*	138*	131*	67*	-19	61*
O=C(CCC(=O)N1CCC2(CC1)OCCO2)Nc1nnc(C2CCCCC2)s1	-1	0	0	0	3	1	.	.	.	.	.
N#Cc1c(/N=C/c2c(O)n(Cc3ccco3)c(=O)[nH]c2=O)sc2c1CCCC2	0	43*	-3	9	-27	44*	8	14	73*	10	-2
COc1cc(/C=C/c2nc3ccccc3c(=O)n2-c2ccc(O)cc2)ccc1O	0	22	22	33*	-47	17	.	.	.	.	.	IDE cell inh cf=111*;HEK293 tox=34*
Cc1cc(N2CCCCC2)ccc1C=C1C(=O)N(C)C(=S)N(C)C1=O	-1	7	4	10	3	17	.	.	.	.	.
CCN1C(=O)C(=Cc2ccc(N3CCOCC3)o2)C(=O)N(CC)C1=S	0	106*	48*	12	-45	112*	146*	137*	62*	-24	69*
O=C1NC(=O)C(=Cc2ccc(N3CCOCC3)cc2)C(=O)N1	0	-3	0	-2	-7	-3	.	.	.	.	.
